Test results taken from PMC3515842 (Journal of medicinal chemistry, 2012).
One block for each molecule: values may come before it.

How the values were obtained:
[1] = target: total AP site incision activity of HeLa whole cell extract (APE1) (Homo sapiens, UniProt P27695); experiment: HeLa whole cell extract incision assay; format: biochemical; conditions: for inhibition at 100 µM: read-out: inhibition of the incision activity of HeLa extracts
[2] = in vivo PK analysis, IP administration; conditions: IP 30 mg/kg, CD1 mice, 24 hour observation
[3] = target: T1, APE1 (Homo sapiens, UniProt P27695); experiment: enzyme kinetic studies of APE1 incision; format: biochemical; conditions: for KM increase: 5, 10 or 20 µM inhibitor; for mode of inhibition: Lineweaver-Burk analysis; for kcat decrease: only at the high inhibitor concentration
T1 sequence (P27695 whole entry): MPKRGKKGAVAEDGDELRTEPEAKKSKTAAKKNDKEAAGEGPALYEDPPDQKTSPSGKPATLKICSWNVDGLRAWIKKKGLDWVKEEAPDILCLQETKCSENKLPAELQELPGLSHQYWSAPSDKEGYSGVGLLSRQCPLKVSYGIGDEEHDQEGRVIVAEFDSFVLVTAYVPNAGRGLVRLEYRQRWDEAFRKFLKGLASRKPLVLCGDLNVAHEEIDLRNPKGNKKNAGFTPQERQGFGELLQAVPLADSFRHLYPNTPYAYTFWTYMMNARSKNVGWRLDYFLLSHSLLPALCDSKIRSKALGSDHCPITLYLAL

[4] = target: CYP3A4 (Homo sapiens, UniProt P08684); experiment: CYP3A4 inhibition; format: in vitro ADME
CYP3A4, sequence (P08684 whole entry, species assumed): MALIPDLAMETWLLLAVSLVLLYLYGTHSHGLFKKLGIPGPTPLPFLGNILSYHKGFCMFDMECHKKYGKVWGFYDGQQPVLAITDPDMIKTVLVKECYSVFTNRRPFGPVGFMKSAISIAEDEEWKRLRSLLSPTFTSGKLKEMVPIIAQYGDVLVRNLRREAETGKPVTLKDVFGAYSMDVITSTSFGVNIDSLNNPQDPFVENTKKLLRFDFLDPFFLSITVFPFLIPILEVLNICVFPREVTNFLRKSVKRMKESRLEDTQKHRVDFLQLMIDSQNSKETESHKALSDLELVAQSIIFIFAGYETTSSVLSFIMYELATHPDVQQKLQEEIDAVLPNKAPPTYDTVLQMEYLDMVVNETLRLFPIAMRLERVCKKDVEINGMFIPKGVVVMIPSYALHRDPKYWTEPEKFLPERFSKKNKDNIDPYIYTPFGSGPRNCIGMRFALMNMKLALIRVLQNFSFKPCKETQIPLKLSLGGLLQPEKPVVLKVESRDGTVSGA

[5] = target: APE1-DNA complex (Homo sapiens, UniProt P27695); experiment: electrophoretic mobility shift assay; format: binding; conditions: protein pre-treated with 30 µM inhibitor
APE1-DNA complex, sequence (P27695 whole entry, one chain of several): as the sequence (P27695 whole entry) above
How it was run: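 Recombinant wild-type APE1 (10 ng, ~28 nM) was preincubated 10 min on ice with test compound (1, 3, 10, 30, 100 µM) or 1% DMSO. 32P AP-DNA (100 fmol, 10 nM) was added for 5 min on ice. Complex and free DNA were separated on native 8% PAGE (2 h, 120 V); percent DNA bound was read by phosphorimager.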

[6] = tested on: HeLa cells; experiment: MMS and TMZ potentiation / HeLa cell viability assay; format: cell-based, human; conditions: for IC50: Homo sapiens, read-out: 50% reduction in cell viability as a single agent; for IC50 / concentration of optimal synergy with MMS and TMZ: 24 h; for potentiation of cytotoxic effects of MMS and TMZ / concentration of optimal synergy with MMS and TMZ: MMS 0.4 mM or TMZ 1 mM
How it was run: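 HeLa cells in DMEM with 10% FBS, seeded at 6K/well and left overnight to attach. Medium was then replaced with fresh medium holding serial dilutions of test compound (5–30 µM), with or without MMS (0.4 mM) or TMZ (1 mM), for 24 h. Viability was read by CellTiter Glo luminescence after 30 min at room temperature, as percent of DMSO control, normalized to 100% per alkylating agent without compound.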

[7] = Caco-2 permeability; format: in vitro ADME; conditions: human, Caco-2, pH 7.4
[8] = target: T1, APE1; experiment: fluorescence-based qHTS assay of APE1 endonuclease activity; format: biochemical; conditions: for less activity than the corresponding amide analog (4): relative to 4

total AP site incision activity of HeLa whole cell extract (APE1), sequence (P27695 whole entry): as above

SMILES: CC(=O)Nc1sc2c(c1-c1nc3ccccc3s1)CCN(C(C)C)C2 [Compound 3, N-(3-(benzo[d]thiazol-2-yl)-6-isopropyl-4,5,6,7-tetrahydrothieno[2,3-c]pyridin-2-yl)acetamide]
inhibition at 100 µM [1]: ~100% | tolerability [2]: well tolerated by the animals, with no adverse effects noted | KM increase [3]: ≤ 4 fold | mode of inhibition [3]: competitive inhibitors | kcat decrease [3]: less than 6 fold | CYP3A4 (inh. @ 10 µM) [4]: 53% | APE1-DNA binary complex [5]: essentially absent | IC50 [6]: ~15 µM | potentiation of cytotoxic effects of MMS and TMZ [6]: greatly potentiated | concentration of optimal synergy with MMS and TMZ [6]: 5 to 10 µM | Papp [7]: 500 ×10⁻⁶ cm/s

SMILES: CC(=O)Nc1sc2c(c1-c1ccco1)CCNC2 [Compound 13]
activity against APE1 in the qHTS assay, in words [8]: greatly diminished activity

SMILES: CC(=O)Nc1sc2c(c1-c1cccs1)CCNC2 [Compound 14]
activity against APE1 in the qHTS assay, in words [8]: greatly diminished activity

SMILES: CC(=O)Nc1sc2c(c1-c1ncco1)CCNC2 [Compound 19]
activity against APE1 in the qHTS assay, in words [8]: greatly diminished activity

SMILES: CC(=O)Nc1sc2c(c1-c1nccs1)CCNC2 [Compound 20]
activity against APE1 in the qHTS assay, in words [8]: greatly diminished activity

SMILES: COC(=O)c1sc2c(c1-c1nc3ccccc3s1)CCNC2 [Compound 41]
activity against APE1 in the qHTS assay, in words [8]: complete loss of activity

SMILES: O=C(O)c1sc2c(c1-c1nc3ccccc3s1)CCNC2 [Compound 42]
activity against APE1 in the qHTS assay, in words [8]: complete loss of activity

SMILES: Cc1nnc(-c2sc3c(c2-c2nc4ccccc4s2)CCNC3)o1 [Compound 43]
activity against APE1 in the qHTS assay, in words [8]: completely inactive

SMILES: Cc1noc(-c2sc3c(c2-c2nc4ccccc4s2)CCNC3)n1 [Compound 44]
activity against APE1 in the qHTS assay, in words [8]: completely inactive

SMILES: Cc1nnc(Nc2sc3c(c2-c2nc4ccccc4s2)CCNC3)o1 [Compound 45]
activity against APE1 in the qHTS assay, in words [8]: modest activity | less activity than the corresponding amide analog (4) [8]: approximately 8 fold

SMILES: Cc1noc(Nc2sc3c(c2-c2nc4ccccc4s2)CCNC3)n1 [Compound 46]
activity against APE1 in the qHTS assay, in words [8]: modest activity | less activity than the corresponding amide analog (4) [8]: approximately 8 fold

SMILES: CC(=O)Nc1sc2c(c1-c1nc3ccccc3s1)CCOC2 [Compound 47]
activity against APE1 in the qHTS assay, in words [8]: still active against APE1, albeit only at the highest concentration

SMILES: CC(=O)Nc1sc2c(c1-c1nc3ccccc3s1)CCSC2 [Compound 48]
activity against APE1 in the qHTS assay, in words [8]: still active against APE1, albeit only at the highest concentration

SMILES: CC(=O)Nc1sc2cnccc2c1-c1nc2ccccc2s1 [Compound 50]
activity against APE1 in the qHTS assay, in words [8]: completely inactive

SMILES: CC(=O)Nc1sc2c(c1-c1nc3ccccc3s1)CNC2 [Compound 52, N-(3-(benzo[d]thiazol-2-yl)-5,6-dihydro-4H-thieno[2,3-c]pyrrol-2-yl)acetamide]
IC50 [8]: 3.1 µM | inhibition of HeLa whole cell extract AP site incision ([1]; 10 µM inhibitor): almost complete inhibition | inhibition at 100 µM [1]: ~100% | tolerability [2]: well tolerated by the animals, with no adverse effects noted | KM increase [3]: up to 10 fold | mode of inhibition [3]: competitive inhibitors | kcat decrease [3]: less than 6 fold | APE1-DNA binary complex [5]: essentially absent | IC50 [6]: ~30 µM | potentiation of cytotoxic effects of MMS and TMZ [6]: greatly potentiated | concentration of optimal synergy with MMS and TMZ [6]: 10 to 15 µM | Papp [7]: 680 ×10⁻⁶ cm/s

The remaining lines, values ahead:

inhibition at 100 µM [1]: ~100%
SMILES: CC(=O)Nc1sc2c(c1-c1nc3ccccc3s1)CCNC2 [Compound 4]

activity against APE1 in the qHTS assay, in words [8]: significant loss of activity
SMILES: CC(=O)Nc1sc2c(c1-c1nc3ccccc3s1)CCN(C(=O)OC(C)(C)C)C2 [Compound 5]

activity against APE1 in the qHTS assay, in words [8]: significant loss of activity
SMILES: CC(=O)Nc1sc2c(c1-c1nc3ccccc3s1)CCN(C(C)=O)C2 [Compound 8]

activity against APE1 in the qHTS assay, in words [8]: greatly diminished activity
SMILES: CC(=O)Nc1sc2c(c1-c1cc3ccccc3s1)CCNC2 [Compound 15]

activity against APE1 in the qHTS assay, in words [8]: greatly diminished activity
SMILES: CC(=O)Nc1sc2c(c1-c1cc3ccccc3o1)CCNC2 [Compound 17]

loss in activity ([8]; relative to lead compound 3): 10 fold
SMILES: CC(=O)Nc1sc2c(c1-c1nc3ccccc3o1)CCN(C(C)C)C2 [Compound 23]

activity against APE1 in the qHTS assay, in words [8]: activity comparable to the lead compound
SMILES: CC(=O)Nc1sc2c(c1-c1nc(-c3ccccc3)cs1)CCN(C(C)C)C2 [Compound 24]

activity against APE1 in the qHTS assay, in words [8]: inactive
SMILES: CC(C)(C)C(=O)Nc1sc2c(c1-c1nc3ccccc3s1)CCNC2 [Compound 26]

activity against APE1 in the qHTS assay, in words [8]: inactive
SMILES: O=C(CCc1ccccc1)Nc1sc2c(c1-c1nc3ccccc3s1)CCNC2 [Compound 30]

activity against APE1 in the qHTS assay, in words [8]: only modest efficacy
SMILES: CC(=O)Nc1sc2c(c1-c1nc3ccccc3s1)CNCC2 [Compound 53]

inhibition at 100 µM [1]: ~100%
SMILES: CC(=O)Nc1sc2c(c1-c1nc3ccccc3s1)CCN(C(C)C)CC2 [Compound 55]
